CSC inhib: cancer stem cell inhibition. cancer stem cell-like cells viability, luminescence. inhibition, % at 7.5 µM. actives 1.1% (n = 300,000). AID 2717; in the data active = inhibition above about 75%; inconclusive = no clear call, values can overlap the other calls; tested in HMLE shEcad cells
Beta apoptosis: beta cell apoptosis inhibition; protection from apoptosis, % (test concentration not listed); AID 435005; INS-1E cytokine-induced death, ATP luminescence, 48 h; percent of positive-control rescue, neutral wells zero; actives 0.8% (n = 300,000);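 active = Every replicate reaches about 75%, or at least half do and their mean reaches it too, limit read from the data; inconclusive = At least half of replicates reach the limit but their mean does not; inactive = Under half of replicates reach the limit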;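 also: 0% = cytokine-treated negative control wells and 100% = positive control rescue; higher means more ATP so stronger rescue from cytokine killing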
SKKanGAS inh: SKKanGAS growth inhibition. inhibition, % at 7.5 µM. AID 1662. S. pyogenes SKKanGAS, kanamycin growth, BacTiter-Glo, 6 h. actives 1.3% (n = 300,000);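 active = mean replicate score, as percent of positive control median, at least 50; inconclusive = mean below 50 but one replicate at or above 50; inactive = mean and every replicate below 50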;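 also: strain carries kanamycin resistance gene driven by streptokinase promoter and grows in 40 µg/ml kanamycin; loss of luminescence reflects streptokinase promoter inhibition or plain growth inhibition; 0% = median of DMSO wells and 100% = positive control at its reference dose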
T cruzi inh: T. cruzi replication inhibition. T. cruzi beta-gal in NIH3T3, luminescence, 90 h. inhibition, % (concentration not given with the values). actives 1.4% (n = 300,000). AID 1885;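 active = mean inhibition across valid replicates above about 55%, limit read from the data; inconclusive = mean below that limit but half or more replicates reach it; inactive = mean below it, under half of replicates reach it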;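 also: signal also drops with host cell toxicity which is not excluded here; 0% = plate median of DMSO wells and 100% = zero luminescence signal; higher percent means less beta-gal luminescence so fewer parasites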
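assay system = mouse NIH/3T3 fibroblasts infected with β-gal-expressing T. cruzi Tulahuen C4 | input = 5,000 NIH/3T3 host cells per well | buffer or medium = DMEM plus 2% FBS | timing = 3 h host attachment, then at least 90 h co-culture | measured by = GalScreen luminescence, 60 min | evaluation = luminescence reflecting intracellular parasite burden, expressed as percent inhibition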
Calb FLC: C. albicans growth modulation with fluconazole; C. albicans CaCi-2 (fluconazole-resistant clinical isolate) + fluconazole, Alamar Blue growth, 48 h; growth inhibition, % (no concentration beside the values); actives 0.57% (n = 300,000);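 active = growth inhibition above about 58% in most replicates, limit read from the data, passing the limit was not always enough; inconclusive = exactly half the replicates above a set limit; inactive = most replicates below a set limit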;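 also: all wells also contain fluconazole at 8 µg/ml as a sub-toxic cotreatment; 0% = median of DMSO wells and 100% = median of geldanamycin control wells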
Mdm2 MdmX PPI: inhibitors of human Mdm2/MdmX interaction. SaOS-2 split-luciferase Mdm2/MdmX complementation, luminescence. AID 485346. inhibition, % at 8 µM. actives 3% (n = 330,000);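 active = inhibition of at least 50% at 8 µM in the primary screen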
Target sequence (O15151 whole entry, looked up): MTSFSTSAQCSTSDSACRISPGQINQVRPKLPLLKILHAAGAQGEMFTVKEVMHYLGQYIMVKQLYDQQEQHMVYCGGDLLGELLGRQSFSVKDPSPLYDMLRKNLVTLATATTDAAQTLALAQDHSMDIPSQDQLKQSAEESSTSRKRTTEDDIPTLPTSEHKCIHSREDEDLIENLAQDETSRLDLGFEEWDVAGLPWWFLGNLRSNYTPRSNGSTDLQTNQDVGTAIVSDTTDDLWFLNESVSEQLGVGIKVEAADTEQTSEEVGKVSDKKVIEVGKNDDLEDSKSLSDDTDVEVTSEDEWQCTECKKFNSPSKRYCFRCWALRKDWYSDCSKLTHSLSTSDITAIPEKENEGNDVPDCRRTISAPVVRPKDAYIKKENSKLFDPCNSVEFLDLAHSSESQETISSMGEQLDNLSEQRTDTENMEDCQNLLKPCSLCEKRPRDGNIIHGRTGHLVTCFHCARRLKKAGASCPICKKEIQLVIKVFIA
Target sequence (Q00987 whole entry, looked up): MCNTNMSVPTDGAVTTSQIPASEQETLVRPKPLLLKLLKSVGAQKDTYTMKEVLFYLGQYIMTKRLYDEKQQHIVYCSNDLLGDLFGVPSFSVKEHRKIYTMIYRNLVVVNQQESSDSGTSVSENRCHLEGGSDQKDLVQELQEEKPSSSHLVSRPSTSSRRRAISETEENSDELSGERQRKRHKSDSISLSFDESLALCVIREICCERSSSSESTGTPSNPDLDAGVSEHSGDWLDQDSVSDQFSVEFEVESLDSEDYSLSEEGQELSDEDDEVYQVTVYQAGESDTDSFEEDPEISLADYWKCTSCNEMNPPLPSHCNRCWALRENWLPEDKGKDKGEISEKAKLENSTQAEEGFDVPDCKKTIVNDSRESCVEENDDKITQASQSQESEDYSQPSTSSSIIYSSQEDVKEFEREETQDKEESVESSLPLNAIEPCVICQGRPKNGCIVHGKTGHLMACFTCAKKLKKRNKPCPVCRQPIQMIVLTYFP
Mdm2 MdmX conf: confirmation of human Mdm2/MdmX interaction inhibitors. shares compounds with Mdm2 MdmX PPI. Mdm2-MdmX binding, luminescent assay. inhibition, % at 8 µM. actives 55% (n = 10,000). AID 489028; in the data active = inhibition above about 40%
Full FLuc ctr: counter-screen for Mdm2/MdmX inhibitors: full-length luciferase; shares compounds with Mdm2 MdmX PPI; SaOS-2 full-length luciferase counterscreen, luminescence; inhibition, % at 8 µM; actives 77% (n = 6,200);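 active = mean inhibition at 8 µM reaching about 37%, which flags the compound as non-specific, limit read from the data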;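 also: p53-null SaOS-2 cells with luciferase driven by a doxycycline-inducible promoter; compound on cells about two nights before reading with doxycycline added after day one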
An asterisk follows results filed as active; ? = inconclusive; nt = not tested or not shown. In the library only some 5.7% were active in any assay of this set; here they are far more common.

SMILES	CSC inhib	Beta apoptosis	SKKanGAS inh	T cruzi inh	Calb FLC	Mdm2 MdmX PPI	Mdm2 MdmX conf	Full FLuc ctr
CCOC(=O)c1c(NC(=O)c2ccccc2N(C)S(=O)(=O)c2ccccc2)sc2c1CCCC2	69	25	3	26	-4	55*	60*	66*
Cc1cccc(C)c1NC(=O)CSc1nnc(-c2cnccn2)n1C	-13	-9	0	-7	2	19	nt	nt
CCC(=O)NC(=S)Nc1ccc(NC(=O)c2cc3ccccc3o2)c(OC)c1	9	0	2	40	26	54*	-3	nt
CCC[C@@H](CNC)NC[C@H](Cc1ccccc1)NCCCCc1ccccc1	133*	19	8	31	-30	97*	83*	55*
O=C(NCC1CCCN1S(=O)(=O)c1cccs1)C(=O)Nc1ccc(F)cc1 (stereo not drawn)	13	-2	1	9	1	-1	nt	nt
CCN(CC)c1ccc(CNc2nc3ccccc3n2CCN2CCCCC2)cc1	78*	88*	-7	60*	-27	89*	48*	77*
COc1cccc(C2NC(=S)NC(C)=C2C(=O)c2ccccc2)c1OC (stereo not drawn)	3	5	1	-38	6	51*	49*	78*
Cc1cccc(C)c1NC(=O)COc1ccc2c(C)c(Cc3ccccc3)c(=O)oc2c1C	1	10	-8	-7	24	97*	11	nt
N/C(=N\OC(=O)C1CC1)c1ccc([N+](=O)[O-])s1	11	-2	-4	31	-2	-7	nt	nt
Cc1cc(=O)[nH]c(N=N/C(=N/Nc2ccccc2C)c2ccccc2)n1	-11	93*	12	40	-15	69*	82*	49*
O=C(Nc1ccccc1N1CCCC1)c1ccc(Cl)cc1Cl	10	2	9	-2	0	14	nt	nt
Cc1oc2c(c1C(=O)NCc1cccnc1)C(=O)c1ccccc1C2=O	101*	nt	86*	50	-13	99*	98*	4
COc1ccc(CC(=O)Nc2cccc(-c3nnc(-c4cccc(C)c4)o3)c2)cc1OC	63	106*	26	26	3	93*	61*	41*
CCN1CCN(Cc2ccc(NC(=O)c3cc(NC(=O)c4ccno4)cc(OC)c3)cc2C(F)(F)F)CC1	9	-2	6	31	8	55*	38	61*
Cc1cc(C)cc(NC(=S)N(Cc2ccc(Cl)cc2)Cc2ccc(C(=O)O)cc2)c1	4	-3	-11	12	21	-27	nt	nt
COc1ccccc1C1CC(=O)Oc2c(C(C)C)ccc(C)c21 (stereo not drawn)	nt	nt	nt	nt	nt	-5	nt	nt
COc1cc2c(cc1OC)C(c1ccccc1)N(C(=O)c1cccc(S(C)(=O)=O)c1)CC2 (stereo not drawn)	6	9	-2	-4	6	20	nt	nt
CCn1c2ccccc2c2cc(NC(=O)c3coc(=O)c(Br)c3)ccc21	66	36	8	6	0	74*	32	38*
O=C(NC(=S)Nc1nc(-c2ccc(Cl)cc2)cs1)c1cccs1	14	3	-4	2	-16	32	nt	nt
Cc1cc(Nc2cccc([N+](=O)[O-])c2)n2c(nc3ccccc32)c1C#N	83*	108*	42	76*	12	98*	91*	31
COc1ccc(CC(=O)Nc2cccc(-c3nnc(-c4ccccc4)o3)c2)cc1OC	nt	nt	-5	6	6	nt	nt	nt
O=C(Nc1nc2ccc(S(=O)(=O)N3CCCC3)cc2s1)C1CCCCC1	58	7	11	-3	-2	66*	57*	70*
CCN(CC)CCSc1nc(O)c(-c2ccccc2)c(=O)n1-c1ccccc1	-10	-2	-2	-2	1	-24	nt	nt
COc1cc(NS(=O)(=O)c2ccc(C)cc2)c2ncccc2c1	38	45	82*	78*	?	89*	99*	5
CC(Oc1cccc(Cl)c1)C(=O)NCc1ccc(S(N)(=O)=O)cc1 (stereo not drawn)	-5	4	-3	5	2	5	nt	nt
SMILES	CSC inhib	Beta apoptosis	SKKanGAS inh	T cruzi inh	Calb FLC	Mdm2 MdmX PPI	Mdm2 MdmX conf	Full FLuc ctr
CCC(=O)N1CCN(c2ccc(Cl)cc2NC(=O)c2cccc([N+](=O)[O-])c2)CC1	-3	4	6	22	-1	55*	6	nt
Clc1cccc(Cl)c1CSc1nnc(-c2ccncc2)s1	9	-3	-8	50	-4	78*	33	nt
CCOc1ccccc1N1CCN(c2nc3ccccc3nc2C(C#N)C(=O)OC)CC1 (stereo not drawn)	5	-2	1	23	-1	71*	14	nt
Cc1ccc(C(C)NC(=O)CSc2ccc(S(=O)(=O)N3CCOCC3)cn2)cc1C (stereo not drawn)	nt	-11	nt	nt	nt	nt	nt	nt
COc1cc(NC(=S)NC(=O)c2ccc(C(C)(C)C)cc2)ccc1NC(=O)c1cccs1	71	20	11	13	10	90*	68*	28
Cc1nn(Cc2c(Cl)cccc2Cl)c(C)c1NC(=O)c1cc(C(C)C)on1	31	8	-4	2	-3	79*	62*	54*
Cc1ccc(-c2nn(-c3ccccc3)cc2CO)cc1	9	-5	-6	1	0	-64	nt	nt
CC(/C=C/c1ccccc1)=N\NC(=O)Cn1nc(C)cc1C	2	-6	11	7	3	-13	nt	nt
Cc1ccccc1NC(=O)Cc1nc(COC(=O)c2ccc(NC(N)=O)cc2)cs1	10	-14	nt	nt	nt	-5	nt	nt
O=C(O/N=C1/CCCc2occc21)c1ccc(F)cc1	-8	-5	4	-9	9	1	nt	nt
Cc1nnc(NC(=O)c2nc(S(=O)(=O)Cc3ccccc3C)ncc2Cl)s1	85*	-38	8	-8	-2	95*	71*	52*
Cc1cccc(NC(=O)c2ccc3c(c2)C(=O)N(c2ccccc2C)C3=O)n1	-5	-5	-1	-2	-5	1	nt	nt
N#CC1=C(N)Oc2cc3c(cc2C1c1ccc(Cl)cc1)OCO3 (stereo not drawn)	44	2	27	0	41	61*	46*	60*
Cc1c(C)n(CCO)c2ncnc(Nc3ccc(F)cc3)c12	14	1	-5	-8	5	7	nt	nt
CN(Cc1cnccn1)C(=O)CC1C(=O)NCCN1Cc1c(F)cccc1Cl (stereo not drawn)	-12	1	3	-4	-4	4	nt	nt
S=c1[nH]nc(-c2ccc(Cl)cc2)n1Cc1ccccc1	-4	-5	-9	3	-2	3	nt	nt
COCc1cc(=O)[nH]c(Nc2nc(C)c3cc(OC)ccc3n2)n1	1	-3	5	-5	6	9	nt	nt
